Compound activity (PubChem)
E-selectin induc – E-selectin induction in HUVECs, primary screen, imaging, HUVEC, immunofluorescence imaging, single point. 260,000 compounds, 0.37% hits. normalized: neutral wells 0, TNF-alpha wells 100. activation, % at 7.58 µM;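 active = mean E-selectin-positive cell signal at least 10% of the positive control, reached in at least 60% of replicates, without over 20% cell loss; inconclusive = no rule given, readout overlaps actives, possibly toxicity-flagged; inactive = the rest, including those meeting only one limit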
Target sequence (P16581 whole entry, looked up): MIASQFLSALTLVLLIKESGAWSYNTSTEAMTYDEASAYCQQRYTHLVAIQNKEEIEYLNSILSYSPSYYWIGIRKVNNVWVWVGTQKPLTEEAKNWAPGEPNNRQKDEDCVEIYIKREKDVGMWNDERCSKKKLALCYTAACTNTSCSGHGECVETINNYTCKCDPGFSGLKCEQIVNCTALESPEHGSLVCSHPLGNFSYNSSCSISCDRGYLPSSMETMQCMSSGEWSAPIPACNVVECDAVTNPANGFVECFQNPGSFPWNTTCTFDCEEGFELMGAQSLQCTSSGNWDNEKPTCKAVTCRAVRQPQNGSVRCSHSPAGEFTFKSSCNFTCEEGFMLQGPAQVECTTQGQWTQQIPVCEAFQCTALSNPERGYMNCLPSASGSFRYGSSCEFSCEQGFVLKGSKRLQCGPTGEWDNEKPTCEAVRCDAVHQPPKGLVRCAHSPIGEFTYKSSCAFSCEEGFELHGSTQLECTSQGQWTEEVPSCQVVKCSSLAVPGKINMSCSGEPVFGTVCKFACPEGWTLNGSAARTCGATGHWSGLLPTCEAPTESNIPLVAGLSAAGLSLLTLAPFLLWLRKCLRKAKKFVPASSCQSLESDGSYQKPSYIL
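Test system: HUVEC | Signal: Immunofluorescence imaging | Read-out: Percent E-selectin-positive cells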
rRNA inh HTS – reduced GFP signal of wild-type E. coli, primary screen, bacterial rRNA inhibitor project, GFP/RFP fluorescence, OD600, single point. AID 720706, 2013. GFP signal change (wild-type ribosome), % (concentration not given with the values). 350,000 compounds, 1.6% hits. E. coli WT GFP vs humanized-ribosome RFP mutants, 24 h; active compounds read low; DMSO median 0, no signal -100;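 active = significant combined selectivity score with lowered wild-type GFP, culture density cut under 30%, mutant RFP and density less affected; inactive = any of these conditions unmet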
DENV2 CPE rescue – inhibitors of DENV2 cytopathic effect, primary screen, cell-based, plate reader, single concentration | DENV2-infected cells, cytopathic effect rescue | CPE inhibition, % at 9.99 µM | 350,000 compounds, 1.7% hits | AID 651640, 2012; in the data active = CPE inhibition above about 20%, passing the limit was not always enough; inconclusive = no clear call, values can overlap the other calls; tested in BHK-21 cells;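 also: 0% = median of neutral control wells and 100% = median of positive control wells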
Cneo AK release – Cryptococcus neoformans cell lysis inducers, primary screen, AK release luminescence, single concentration; C. neoformans lysis, adenylate kinase release luminescence, 4 h; normalised: neutral wells 0, clomiphene wells 100; lysis activity, % at 15 µM; 360,000 compounds, 0.2% hits;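 active = mean lysis activity across replicates of at least 80%, whatever share of replicates individually reach that level; inactive = mean lysis activity below 80%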
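Test system: log-phase Cryptococcus neoformans yeast cells; Quantity: yeast cell density of 5 × 10^6 cells/mL; Buffer or medium: YPD; Doses: single compound concentration per well; Timing: 4 h at 37 °C static, read 1 h later; Measured by: AK luminescence; Read-out basis: lysis from increased AK signal; Control set: Clomiphene as positive control.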
miR-122 sensor – miR-122 Renilla sensor signal increase in Huh7, primary screen, miR-122 inhibitor project, cell-based, single point, plate reader; AID 602342, 2012; 340,000 compounds, 0.3% hits; Huh7 miR-122 Renilla luciferase sensor, 48 h; neutral wells = 0, positive control = 100; activation (reporter increase), % at 12.5 µM;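 active = mean replicate activation score at least 90 and every replicate individually at or above 90; inconclusive = only one of the two criteria met; inactive = neither criterion met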;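 also: higher luciferase means less miR-122 activity so hits act as miR-122 inhibitors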
miR-27b qPCR – miR-27b levels after miR-122 inhibitor treatment, dose response, selectivity assay for miR-122 inhibitor project, cell-based, Huh7, RT-qPCR, dry powder. shares compounds with miR-122 sensor. Huh7 miR-27b levels, qRT-PCR, 48 h. relative miR-27b level (unnormalised ratio), ratio at 35 µM. 35 tested, under 10 active. AID 687039, 2013;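 active = compounds lowering miR-27b whose fitted half-maximal dose is at most twice their top tested dose; inconclusive = flat curve with moderate drop, or poor fit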
AID977621 – growth inhibition of wild-type GFP E. coli, dose response, H69 mutant RFP, cherry-pick | shares compounds with rRNA inh HTS | E. coli wild-type GFP strain growth, fluorescence, 24 h | activity change, negative = inhibition at 50 µM | 1,900 tested, under 10 active | AID 977621, 2014;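 active = Wild-type ribosome reporter drop at least double the humanized mutant ribosome reporter drop, growth loss under a set limit; inconclusive = no clear call, values can overlap the other calls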;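 also: wild-type GFP and H69 mutant RFP strains grown together 50/50 in each well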
AID977628 – E. coli growth inhibition, wild-type GFP versus h24 humanized RFP strain, dose response, h24 mutant RFP vs wild-type GFP, cherry-pick | shares compounds with rRNA inh HTS | E. coli WT GFP strain growth, fluorescence, 24 h | activity change, negative = inhibition at 50 µM | 1,900 tested, under 10 active | AID 977628, 2014;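 active = compound lowering the normal-ribosome reporter at least twice as much as the humanized-ribosome reporter, growth loss under a set limit; inconclusive = no clear call, values can overlap the other calls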;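 also: wild-type GFP and h24 humanized RFP strains co-cultured 1 to 1 per well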
Starred values were filed as active, the others as inactive; ? = inconclusive; nt = not tested or not shown; [ ] = remark or other dose. Compounds with a hit are over-represented: about 3.1% of the library has one in this group of screens.

SMILES	E-selectin induc	rRNA inh HTS	DENV2 CPE rescue	Cneo AK release	miR-122 sensor	miR-27b qPCR	others
Cc1cc(C(C)(C)C)cc(S(=O)(=O)NCCO)c1C	nt	nt	nt	-1.5	93.4*	0.935
CO[C@H]1CN(C)C(=O)c2cc(NC(C)=O)ccc2OC[C@@H](C)N(C(=O)c2cnccn2)C[C@H]1C	0.0	2.8	0.5	0.7	nt	nt
O=C(Nc1ccc(F)cc1)N[C@H]1CC[C@@H](CCn2cc(-c3ccc(F)cc3)nn2)O[C@H]1CO	0.1	-8.5	-8.8	0.4	nt	nt
Nc1c(S(=O)(=O)c2cccs2)c2nc3ccccc3nc2n1Cc1ccccc1	nt	nt	nt	-0.6	321.1*	0.432
COc1ccc(NC(=O)Nc2cccc3c2O[C@H](CN(C)S(=O)(=O)c2ccc(Cl)cc2)[C@@H](C)CN([C@@H](C)CO)C3=O)cc1	0.0	-0.3	-4.6	3.7	8.4[16.7 µM]	nt	AID977621=-4.9;AID977628=-5.95
C/C=C/c1ccc2c(c1)O[C@@H](CN(C)C(=O)NC(C)C)[C@@H](C)CN([C@H](C)CO)S2(=O)=O	0.2	-3.4	6.4	-0.6	-4.4[16.7 µM]	nt
CN1C(=O)c2cccc3c(S(=O)(=O)NCCc4ccccc4)ccc1c23	nt	-23.2*	-0.7	-1.2	117.1*	0.643	AID977621=?
COc1ccc(C)cc1NS(=O)(=O)c1ccc2c(c1)N(C)CCO2	nt	-1.0	2.5	-1.4	148.9*	1.23
CCC(=O)N1CC(=O)N2[C@H](CO)[C@@H](c3ccc(C#CC(C)C)cc3)[C@@H]2C1	nt	0.4	nt	nt	nt	nt
C[C@H](CO)N1C[C@H](C)[C@H](CN(C)Cc2ccc(C(=O)Nc3ccccc3N)cc2)Oc2ccc(N(C)C)cc2C1=O	-0.6	-2.2	-12.8	-1.8	?	nt
CO[C@H]1CN(C)C(=O)c2cc(NC(=O)c3ccccc3F)ccc2OC[C@H](C)N(C(=O)c2ccccc2F)C[C@H]1C	0.0	-2.2	-2.3	-5.4	nt	nt
COc1cc(C)c(C(C)C)cc1S(=O)(=O)n1cnc(C)c1	-0.2	3.9	0.0	-1.1	152.2*	0.91
Cc1noc(C)c1NC(=O)Nc1ccc2c(c1)C(=O)N([C@H](C)CO)C[C@H](C)[C@H](CN(C)C(=O)Nc1ccc3c(c1)OCO3)OCCCC[C@H](C)O2	-0.1	0.4	0.9	1.2	2.9[16.7 µM]	nt	AID977621=-1.39;AID977628=12.3
CO[C@@H]1CN(C)C(=O)c2ccc(NC(=O)Nc3cc(Cl)cc(Cl)c3)cc2OC[C@H](C)NC[C@@H]1C	-0.2	-2.2	-5.8	-6.2	nt	nt
Cc1noc(C)c1S(=O)(=O)N(Cc1ccccc1)C(C)C	0.9	-18.9*	?	-0.3	-9.8	nt	AID977621=2.39;AID977628=-6.83
CN1CCN(C(=O)C[C@H]2CC[C@@H]3[C@H](COC[C@H](O)CN3C(=O)Nc3cc(Cl)cc(Cl)c3)O2)CC1	0.3	-29.8	-5.2	-2.1	-7.2[16.7 µM]	nt
CCC(=O)Nc1ccc2c(c1)C(=O)N(C)[C@@H]1CC[C@@H](CC(=O)NC3CCCC3)O[C@H]1CO2	0.0	3.4	?	-1.1	-2.7[16.7 µM]	nt
Cc1cc(C)c(C)c(S(=O)(=O)NC2CCCCC2)c1C	-0.3	-36.5	1.9	0.4	92.9*	0.681
O=C(Nc1ccc(N2CCOCC2)c(S(=O)(=O)Nc2cc(Cl)ccc2Cl)c1)c1cccnc1	-0.2	-35.0*	-4.4	-0.8	325.0*	0.988
Cc1ccc(C)c(S(=O)(=O)Nc2ccc3cn[nH]c3c2)c1	nt	3.0	-1.5	0.4	153.2*	1.26
NC(=O)C1CCN(c2cc(Cl)ccc2[N+](=O)[O-])CC1	0.7	-22.1*	-5.3	nt	nt	nt	AID977621=-12.2
C[C@H]1CCCCO[C@H](CN(C)Cc2ccc(Cl)c(Cl)c2)[C@@H](C)CN([C@@H](C)CO)C(=O)c2cc(NS(=O)(=O)c3ccccc3)ccc2O1	0.0	-5.1	-12.8	nt	nt	nt
COC(=O)c1sccc1NC(=O)Cc1ccc(OC)cc1	-2.5	-26.5*	0.6	nt	nt	nt	AID977621=-15.3
COc1ccc(C(=O)Nc2ccc(C)c(S(=O)(=O)N3CCCCCC3)c2)cc1	-2.9	nt	0.0	nt	54.5	nt
CCOc1ccc(C)cc1S(=O)(=O)NC1CCCCC1	nt	nt	nt	0.0	282.6*	0.52
SMILES	E-selectin induc	rRNA inh HTS	DENV2 CPE rescue	Cneo AK release	miR-122 sensor	miR-27b qPCR	others
C[C@@H]1CN([C@@H](C)CO)C(=O)c2cc(NC(=O)CCCN(C)C)ccc2O[C@@H](C)CCCCO[C@@H]1CN(C)Cc1ccc2c(c1)OCO2	0.0	3.1	-10.0	nt	nt	nt
Cc1cccc(NS(=O)(=O)c2cc3c(cc2C)NC(=O)CO3)c1	-0.2	-18.3*	-1.0	0.1	107.1*	0.687	AID977621=-1.04;AID977628=-9.13
CCOc1ccccc1N1CCN(C(=O)c2cccc(-c3ccc(O)cc3)c2)CC1	nt	-15.3	nt	4.5	156.3*	0.836
O=C(OCC1COc2ccccc2O1)c1ccccc1F (stereo not drawn)	nt	-20.2*	10.2	-6.9	-3.5	nt	AID977621=-0.304;AID977628=-2.74
Cc1ccc(S(=O)(=O)Nc2ccc3c4c(cccc24)CC3)c(C)c1	nt	nt	nt	-0.3	198.4*	0.651
CO[C@@H]1CN(C)C(=O)c2cc(NC(=O)C3CCC3)ccc2OC[C@H](C)N(C)C[C@@H]1C	-0.3	2.4	1.4	-0.6	nt	nt
C[C@H]1CN(C)C(=O)Cc2cc(N(C)C)ccc2O[C@@H]1CN(C)S(C)(=O)=O	nt	2.9	nt	nt	nt	nt
COc1ccc(NC(=O)N[C@H]2CC[C@H](CCNS(=O)(=O)c3ccccc3F)O[C@@H]2CO)cc1	0.0	-3.9	12.8	-1.5	nt	nt
CO[C@@H]1CC[C@H]2CCN(C)C(=O)C[C@H](c3ccccc3)CN(C)C(=O)c3cccc(C#N)c3OC[C@H]1O2	-0.1	0.1	-3.4	3.5	nt	nt
Cc1cc(Cl)c(Cl)cc1S(=O)(=O)NCCCn1ccnc1	0.9	-5.4	?	0.3	132.0*	0.869
N#C/C(=N\Nc1ccc(Cl)c(Cl)c1)C(=O)C1CC1	0.1	-42.4	-2.6	-1.7	19.0	nt
COc1cccc(CNC(=O)CCC2CCCN(C(=O)c3cc4ccccc4o3)C2)c1 (stereo not drawn)	2.5	-32.3*	13.7	2.8	-1.2	nt	AID977621=-4.22
COc1ccc(CN(C)C[C@H]2Oc3ccc(NC(=O)NC4CCCCC4)cc3CC(=O)N([C@H](C)CO)C[C@@H]2C)cc1	-0.2	1.1	nt	nt	nt	nt
C[C@@H]1CCCCO[C@@H](CN(C)CC2CCCCC2)[C@@H](C)CN([C@H](C)CO)C(=O)c2cc(NC(=O)NC3CCCCC3)ccc2O1	-0.2	3.7	-13.0	0.8	28.4[16.7 µM]	nt
CC(OC(=O)CCc1c[nH]c2ccccc12)C(=O)c1ccccc1 (stereo not drawn)	6.9	-24.8*	-10.1	nt	nt	nt	AID977628=?
